Laboratory results taken from ChEMBL document CHEMBL4316593 (Eur J Med Chem, 2019).
Activity calls are given as the source filed them. The rule behind the calls is not given here.

What was measured:
LN-229 [1] = experiment: Cell cycle arrest in human LN229 cells assessed as decrease in accumulation at G2/M-phase at cytotoxic IC50 measured after 48 hrs by propidium iodide staining based fluorescence cell imaging analysis; assay type: functional
How it was run: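 Cell cycle by PI staining. Cells seeded at 1×10^6 and grown overnight at 37°C, 5% CO₂, then exposed for 48hrs at their IC₅₀ concentration, with DMSO and cisplatin controls. Cells were trypsinized, washed in cold PBS and fixed in 70% ethanol at 4°C for 30 min. They were stained with PI in Triton X-100/RNase for 15 min at 37°C and imaged by fluorescence microscopy. Reported as mean ± S.E.M of triplicates.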

U-87 MG [2] = experiment: Cell cycle arrest in human U87 cells assessed as change in CDK7 gene expression at cytotoxic IC50 measured after 48 hrs […] relative to control; assay type: functional, U-87MG ATCC
How it was run: (§1)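 U87 expression profiling. Cells incubated 48hrs at 37°C, 5% CO₂ with the IC₅₀ concentration, alongside a cisplatin and an untreated control, in triplicate. RNA was isolated by one common protocol and profiled. DEGs were called with DESeq2 (q < 0.05, fold change > 1.5) and expressed as fold change versus untreated.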

[3] = Inhibition of RTK/PI3K/AKT/mTOR signaling in human U87 cells assessed as up regulation of COX19, cytochrome c oxidase assembly factor gene expression at cytotoxic IC50 measured after 48 hrs relative to control; assay type: cell-based; details: U-87MG ATCC
How it was run: (§2)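 Cells were exposed for 48hrs at 37°C in humidified 5% CO₂ to the compound at its previously determined IC₅₀, with Cisplatin at its IC₅₀ and an untreated negative control alongside. Each condition was run in triplicate. RNA was isolated from all samples by the same protocol. Genes were called differentially expressed by DESeq2 at q-value < 0.05 and fold change > 1.5.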

U-87 MG [4] = experiment: Cell cycle arrest in human U87 cells assessed as change in CDKN1A gene expression at cytotoxic IC50 measured after 48 hrs […] relative to control; assay type: functional, U-87MG ATCC; how it was run: as §1
[5] = Inhibition of RTK/PI3K/AKT/mTOR signaling in human U87 cells assessed as up regulation of TTYH3 gene expression at cytotoxic IC50 measured after 48 hrs relative to control; assay type: cell-based; details: U-87MG ATCC
[6] = Inhibition of RTK/PI3K/AKT/mTOR signaling in human U87 cells assessed as up regulation of regulator of chromosome condensation 2 gene expression at cytotoxic IC50 measured after 48 hrs relative to control; assay type: cell-based; details: U-87MG ATCC
U-87 MG [7] = experiment: Induction of apoptosis in human U87 cells assessed as change in CTSV gene expression at cytotoxic IC50 measured after 48 hrs […] relative to control; assay type: functional, U-87MG ATCC
How it was run: (§3)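 U87 cells grown in MEM with 10% FBS at 37°C, 5% CO2. Cells exposed to IC50 of test compound for 48 hrs, alongside untreated and cisplatin controls, each condition in triplicate. RNA isolated and profiled; differential expression called with DESeq2 (q-value < 0.05, fold change > 1.5), fold change versus untreated.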

[8] = Inhibition of RTK/PI3K/AKT/mTOR signaling in human U87 cells assessed as down regulation of EIF1B gene expression at cytotoxic IC50 measured after 48 hrs relative to control; assay type: cell-based; details: U-87MG ATCC; how it was run: as §3
U-87 MG [9] = experiment: Cell cycle arrest in human U87 cells assessed as change in MCM3 gene expression at cytotoxic IC50 measured after 48 hrs […] relative to control; assay type: functional, U-87MG ATCC; how it was run: as §1
U-87 MG [10] = experiment: Induction of DNA damage in human U87 cells assessed as change in TRIAP1 gene expression at cytotoxic IC50 measured after 48 hrs […] relative to control; assay type: functional, U-87MG ATCC; how it was run: as §3
U-87 MG [11] = experiment: Cell cycle arrest in human U87 cells assessed as change in PCNA gene expression at cytotoxic IC50 measured after 48 hrs […] relative to control; assay type: functional, U-87MG ATCC; how it was run: as §1
U-87 MG [12] = experiment: Induction of apoptosis in human U87 cells assessed as change in CAPN1 gene expression at cytotoxic IC50 measured after 48 hrs […] relative to control; assay type: functional, U-87MG ATCC; how it was run: as §3
U-87 MG [13] = experiment: Induction of DNA damage in human U87 cells assessed as change in GADD45A gene expression at cytotoxic IC50 measured after 48 hrs […] relative to control; assay type: functional, U-87MG ATCC; how it was run: as §1
U-87 MG [14] = experiment: Induction of apoptosis in human U87 cells assessed as change in TNFRSF10C gene expression at cytotoxic IC50 measured after 48 hrs […] relative to control; assay type: functional, U-87MG ATCC; how it was run: as §3
[15] = Inhibition of RTK/PI3K/AKT/mTOR signaling in human U87 cells assessed as up regulation of AGRN gene expression at cytotoxic IC50 measured after 48 hrs relative to control; assay type: cell-based; details: U-87MG ATCC; how it was run: as §2
[16] = Inhibition of RTK/PI3K/AKT/mTOR signaling in human U87 cells assessed as down regulation of FAM222A gene expression at cytotoxic IC50 measured after 48 hrs relative to control; assay type: cell-based; details: U-87MG ATCC; how it was run: as §3
U-87 MG [17] = experiment: Cell cycle arrest in human U87 cells assessed as change in PKMYT1 gene expression at cytotoxic IC50 measured after 48 hrs […] relative to control; assay type: functional, U-87MG ATCC; how it was run: as §1
U-87 MG [18] = experiment: Induction of DNA damage in human U87 cells assessed as change in PLK2 gene expression at cytotoxic IC50 measured after 48 hrs […] relative to control; assay type: functional, U-87MG ATCC; how it was run: as §1
U-87 MG [19] = experiment: Induction of DNA damage in human U87 cells assessed as change in TAOK3 gene expression at cytotoxic IC50 measured after 48 hrs […] relative to control; assay type: functional, U-87MG ATCC; how it was run: as §3
U-87 MG [20] = experiment: Induction of DNA damage in human U87 cells assessed as change in BRCA1 gene expression at cytotoxic IC50 measured after 48 hrs […] relative to control; assay type: functional, U-87MG ATCC; how it was run: as §1
[21] = Inhibition of RTK/PI3K/AKT/mTOR signaling in human U87 cells assessed as down regulation of TSPAN33 gene expression at cytotoxic IC50 measured after 48 hrs relative to control; assay type: cell-based; details: U-87MG ATCC; how it was run: as §2
[22] = Inhibition of RTK/PI3K/AKT/mTOR signaling in human U87 cells assessed as up regulation of RPL7L1 gene expression at cytotoxic IC50 measured after 48 hrs relative to control; assay type: cell-based; details: U-87MG ATCC; how it was run: as §2
U-87 MG [23] = experiment: Induction of apoptosis in human U87 cells assessed as change in PIDD1 gene expression at cytotoxic IC50 measured after 48 hrs […] relative to control; assay type: functional, U-87MG ATCC; how it was run: as §3
LN-229 [24] = experiment: Induction of apoptosis in human LN229 cells assessed as apoptotic cells at cytotoxic IC50 measured after 48 hrs by Annexin V-FITC/propidium iodide staining based flow cytometry (reference value: 29.3%); assay type: functional
[25] = Inhibition of RTK/PI3K/AKT/mTOR signaling in human U87 cells assessed as up regulation of ubiquitin-fold modifier conjugating enzyme 1 gene expression at cytotoxic IC50 measured after 48 hrs relative to control; assay type: cell-based; details: U-87MG ATCC
[26] = Inhibition of RTK/PI3K/AKT/mTOR signaling in human U87 cells assessed as up regulation of KLF7 gene expression at cytotoxic IC50 measured after 48 hrs relative to control; assay type: cell-based; details: U-87MG ATCC; how it was run: as §2
[27] = Inhibition of RTK/PI3K/AKT/mTOR signaling in human U87 cells assessed as up regulation of lecithin retinol acyltransferase (phosphatidylcholine-retinol O-acyltransferase) gene expression at cytotoxic IC50 measured after 48 hrs relative to control; assay type: cell-based; details: U-87MG ATCC
U-87 MG [28] = experiment: Induction of apoptosis in human U87 cells assessed as change in MAPK8 gene expression at cytotoxic IC50 measured after 48 hrs […] relative to control; assay type: functional, U-87MG ATCC; how it was run: as §3

For `CC(=O)C(=NNc1ccccc1C#N)C(C)=O`, the Activity (LN-229 [1]) was “Active”, the “fold change (FC)” value (U-87 MG [2]) was -1.609 and the log2FC [3] was 1.33. The “fold change (FC)” value (U-87 MG [4]) was 1.296, the log2FC [5] was 0.524 and the log2FC [6] was 1.06. For the same compound, the log2FC (U-87 MG [7]) was 1.986, the log2FC [8] was -0.906 and the “fold change (FC)” value (U-87 MG [9]) was 1.427. The “fold change (FC)” value (U-87 MG [10]) was 2.018, the “fold change (FC)” value (U-87 MG [11]) was 1.668 and the log2FC (U-87 MG [12]) was 0.8843. For the same compound, the “fold change (FC)” value (U-87 MG [13]) was -0.9679, the log2FC (U-87 MG [14]) was 3.078 and the log2FC [15] was 0.578. The log2FC [16] was -1.4, the “fold change (FC)” value (U-87 MG [17]) was 1.852 and the “fold change (FC)” value (U-87 MG [18]) was 1.28. The “fold change (FC)” value (U-87 MG [19]) was -1.929, the “fold change (FC)” value (U-87 MG [20]) was 2.408 and the log2FC [21] was -0.666. The log2FC [22] was 0.536, the log2FC (U-87 MG [23]) was 2.467 and the Activity (LN-229 [24]) was 57.3%. For the same compound, the log2FC [25] was 0.669, the log2FC [26] was 1.91 and the log2FC [27] was 1.23. It also gave a log2FC (U-87 MG [28]) of -1.076.
